Activity calls are given as the source filed them. The calls are words filed in the database; no cut-off is given here.
Columns and labels:
[1] = system: KB; assay: Antitumor activity against FR-positive human KB cells assessed as decrease in cell viability measured after 48 hrs by MTT proliferation assay; assay type: functional, cell-based
In short: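 Cells kept in folate-free RPMI with 10% heat-inactivated FCS. Seeded at 1.0 × 10^4 cells/well and left to adhere overnight. Medium then replaced with drug at 0.1–500 nM, with or without 0.01 mM FA competitor, for 48 h at 37 °C. MTT added for 3 h, formazan dissolved in DMSO, A570 read against a no-MTT baseline. Viability given as % of control; 5 repeats.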

[2] = system: M109; assay: In vivo antitumor activity against FR-positive mouse M109 cells implanted in Balb/c mouse assessed as decrease in tumor volume at 2 umol/kg, iv treated 33 days after implantation for TIW 3 week schedule; assay type: functional, organism-based
[3] = system: Mus musculus; assay: Toxicity in FR-positive human KB cells implanted Balb/c mouse assessed as gross toxicity at 2 umol/kg, iv TIW 2 week schedule; assay type: organism-based; conditions: in vivo, 336 h
In short: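 Female Balb/c mice, 6–7 weeks old, on folate-free diet. 1 × 10^6 KB cells injected into the dorsal subcutis. Dosing began at tumor volumes of 50–110 mm³: 2 µmol/kg iv, three times a week for 2 weeks, alone or with 40-fold excess FA; PBS for controls. Caliper volumes (0.5 × L × W²) every 2–3 days; body weight followed. n = 5 per cohort.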

[4] = Half life in human serum at 37 degC; assay type: ADME, cell-free
In short: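 Compound added to human serum at a final 200 µM and held at 37 °C in a water bath for up to 24 h. Samples taken at 1–3, 5, 8, 12, 18 and 24 h (n = 3). Compound recovered by solid-phase extraction after adding 6 M guanidine (pH 7.4), then measured by HPLC as % recovery.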

| Structure (SMILES) | inhibition [1] | inhibition [2] | Activity [3] | half-life [4] | IC50 [1] |
| --- | --- | --- | --- | --- | --- |
| COc1ccc(/C=C/c2cc(O)cc(O[C@@H]3O[C@H](CN)[C@@H](O)[C@H](O)[C@H]3O)c2)cc1O | Active |  |  |  |  |
| COc1ccc(/C=C/c2cc(O)cc(O[C@@H]3O[C@H](CO)[C@@H](O)[C@H](O)[C@H]3O)c2)cc1O [RHAPONTIN] |  | Active | Toxic | 3.5 h | 34 nM |
| COc1ccc(/C=C/c2cc(O)cc(O[C@@H]3O[C@H](CNC(=O)OCCSSc4ccccn4)[C@@H](O)[C@H](O)[C@H]3O)c2)cc1O | Active |  |  |  |  |

Source: ChEMBL document CHEMBL2311329, “Synthesis and biological evaluation of a folate-targeted rhaponticin conjugate” (Bioorg Med Chem, 2013)
